Sampled rows, rich in hits. Any-hit rate of the full collection: about 5.5%.
WT yeast gro inh = growth inhibition of WT yeast, mitochondrial fusion screen; mitochondrial fusion phenotypic screen, WT strain; inhibition, % at 10 µM; 190,000 tested, 2.1% active; in the data active = inhibition above about 58%; tested in S. cerevisiae
Yeast lifespan up = extends the lifespan of yeast; S. cerevisiae growth with nicotinamide, OD615; deaD strain in restrictive glucose medium; AID 775; inhibition of the nicotinamide effect, % at 10 µM; 130,000 tested, 0.68% active;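 active = inhibition above a set limit, placed 3 SD over the median of all compounds, cut at about 26% in these data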;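 also: 0% = nicotinamide-treated wells and 100% = cells grown without nicotinamide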
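Test system – modified budding yeast, DeaD strain · Compound – single dose 10 µM compound, 0.25% DMSO · Times – culture preincubation 4 h, compound exposure 48 h, both 30 °C · Detection – optical density (absorbance) at 615 nm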
KCC2 mod = modulates chloride dependent transport by human KCC2 | Q9H2X9 | 190,000 tested, 2.2% active | B-score of Tl+ flux slope (higher = more flux/activation; lower = inhibition) at 10 µM | KCC2 cells, thallium flux FluoZin-2 fluorescence;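 active = thallium flux slope and its plate-corrected score both differing from the plate sample mean at a set confidence after two filtering rounds, in either direction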;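 also: slope of fluorescence scaled to starting intensity during 10 to 20 s after thallium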
Target sequence (Q9H2X9 whole entry, looked up): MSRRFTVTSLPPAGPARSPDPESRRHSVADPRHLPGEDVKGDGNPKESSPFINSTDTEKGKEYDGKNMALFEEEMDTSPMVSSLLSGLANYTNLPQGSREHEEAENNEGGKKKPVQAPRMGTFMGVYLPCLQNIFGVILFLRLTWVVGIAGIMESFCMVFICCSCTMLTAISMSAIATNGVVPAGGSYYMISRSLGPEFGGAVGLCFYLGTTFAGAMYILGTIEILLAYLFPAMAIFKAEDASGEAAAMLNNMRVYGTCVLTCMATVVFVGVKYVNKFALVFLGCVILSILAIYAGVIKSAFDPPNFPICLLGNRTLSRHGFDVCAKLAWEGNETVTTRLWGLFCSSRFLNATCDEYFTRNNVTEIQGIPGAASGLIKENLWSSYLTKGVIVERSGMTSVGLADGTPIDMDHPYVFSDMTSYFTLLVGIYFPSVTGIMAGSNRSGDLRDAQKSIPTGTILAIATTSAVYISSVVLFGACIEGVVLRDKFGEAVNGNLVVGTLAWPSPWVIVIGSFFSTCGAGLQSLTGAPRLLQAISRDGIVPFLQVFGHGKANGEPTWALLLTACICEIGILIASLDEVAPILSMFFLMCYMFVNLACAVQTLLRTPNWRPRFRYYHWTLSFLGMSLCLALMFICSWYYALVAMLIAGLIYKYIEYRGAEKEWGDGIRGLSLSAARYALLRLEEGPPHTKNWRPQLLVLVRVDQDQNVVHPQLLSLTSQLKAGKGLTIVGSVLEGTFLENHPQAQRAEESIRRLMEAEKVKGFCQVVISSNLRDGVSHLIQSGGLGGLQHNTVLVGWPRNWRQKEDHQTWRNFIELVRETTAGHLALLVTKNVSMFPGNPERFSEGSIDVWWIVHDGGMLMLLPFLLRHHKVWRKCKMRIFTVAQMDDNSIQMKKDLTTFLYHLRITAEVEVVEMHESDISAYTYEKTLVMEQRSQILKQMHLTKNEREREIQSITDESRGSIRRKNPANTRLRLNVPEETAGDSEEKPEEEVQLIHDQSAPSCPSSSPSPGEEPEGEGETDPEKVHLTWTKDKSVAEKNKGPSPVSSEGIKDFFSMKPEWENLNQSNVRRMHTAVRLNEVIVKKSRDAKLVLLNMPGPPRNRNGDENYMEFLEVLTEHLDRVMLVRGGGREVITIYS
RAM network inh = inhibitors of the yeast RAM network | 190,000 tested, 1.8% active | AID 868 | S. cerevisiae dse1pr::URA3 reporter, 5-FOA growth OD615, 2 d; analog-sensitive cbk1-as2 kinase mutant strain | inhibition, % at 50 µM;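 active = inhibition above a set limit, 3 SD over mean compound inhibition, cut at about 8.4% in these data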;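 also: 0% = DMSO-only wells with no growth and 100% = 10 µM 1-NA-PP1 full growth; inhibition rescues growth on 5-FOA so higher OD means more RAM inhibition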
Yeast growth inh = chemicals that inhibit yeast BB579 growth in restrictive medium (lifespan-shortening candidates); S. cerevisiae BB579 growth, OD615, 48 h; inhibition, % at 10 µM; 140,000 tested, 0.51% active; AID 804;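 active = inhibition above a set limit, 3 SD over the mean compound inhibition, cut at about 44% in these data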
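System: Saccharomyces cerevisiae DeaD strain BB579, replicative lifespan model yeast | Buffer or medium: Restrictive glucose-based CSMM-D medium | Times: 4 h preincubation and 48 h exposure at 30 °C | Detection: OD615 turbidity measurement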
KCC2 secondary = KCC2 (human) modulation, secondary assay | shares compounds with KCC2 mod | AID 1713 | normalised thallium flux (F/F0 slope) at 10 µM | HEK293-KCC2, thallium flux, FluoZin2 fluorescence; stronger effect = higher value | 3,700 tested, 15% active;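 active = thallium flux slope above the same plate's solvent-only control mean plus 3 SD; inconclusive = the two replicate wells disagree; inactive = no significant difference from solvent-only control wells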
KCC2 bumet counter = bumetanide-insensitive thallium flux in KCC2 cells with ouabain, counter-screen. shares compounds with KCC2 mod. HEK293-KCC2 + bumetanide/ouabain, thallium flux FluoZin2; stronger effect = higher value. normalized thallium flux at 10 µM. 3,700 tested, 49% active. AID 1714;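 active = thallium entry rate above the same plate's blocked-transporter control wells by more than 3 SD; inconclusive = the two repeat wells disagree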;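 also: raw slope of fluorescence over initial fluorescence between 10 and 20 s after thallium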
KCC2 secondary2 = KCC2 (human) modulation, second secondary assay. normalized thallium flux at 10 µM. 3,700 tested, 23% active. AID 1715. HEK293-KCC2, thallium flux FluoZin2 fluorescence; actives lie on both sides; F/F0 rise rate, 10–20 s post-thallium. shares compounds with KCC2 mod;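 active = thallium flux slope more than 3 SD above or below the plate's solvent-only control mean, mostly below; inconclusive = the two repeat wells disagreed; inactive = no significant shift from solvent-only controls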;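 also: raw slope with 0.1% DMSO as baseline and bumetanide as block control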
HEK counter1 = parental HEK flux effect, counter-screen. shares compounds with KCC2 mod. HEK293 parental cells, thallium flux FluoZin2, ouabain; baseline-ratio fluorescence slope, 10–20 s after thallium. thallium flux rate (normalised fluorescence) at 10 µM. 3,700 tested, 46% active. AID 1716;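 active = thallium flux rate significantly above the same plate's solvent-only control wells, beyond their mean plus 3 SD; inconclusive = the two replicate wells gave conflicting results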
KCC2 retest ouab = modulates human KCC2 on retest with ouabain; shares compounds with KCC2 mod; HEK293-KCC2, thallium flux FluoZin2 fluorescence; bidirectional: low = inhibitor, high = activator; raw Tl+ flux slope (below DMSO = inhibition, above = activation) at 10 µM; 3,700 tested, 48% active; AID 1717;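 active = thallium flux slope beyond 3 SD from same-plate DMSO control mean in most replicates, usually higher, sometimes lower; inconclusive = repeat tests gave conflicting results; inactive = no significant difference from controls in most replicates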;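 also: slope of initial-normalized fluorescence between seconds 10 and 20 after thallium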
HEK293 Tl flux2 = counter-screen for KCC2 modulators: effect in parental HEK293 cells; shares compounds with KCC2 mod; thallium flux FluoZin-2 fluorescence slope; thallium flux slope at 10 µM; 3,700 tested, 33% active; AID 1718;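 active = thallium flux slope above the same plate's solvent-control mean plus 3 SD in both duplicate wells; inconclusive = duplicate wells that disagreed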;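 also: run without ouabain in cells lacking the KCC2 cotransporter; slope of fluorescence scaled to its starting value between 10 and 20 s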
* marks the source's active call; other numbers are inactive results.

Results for CCCCCCn1c(O)c(C=NC2CCN(Cc3ccccc3)CC2)c(=O)[nH]c1=O ?
WT yeast gro inh: 17; Yeast lifespan up: 17; RAM network inh: 1; Yeast growth inh: -48; KCC2 secondary: 0.018; KCC2 bumet counter: 0.0046; KCC2 secondary2: inconclusive; HEK counter1: 0.007; KCC2 retest ouab: 0.015; HEK293 Tl flux2: 0.0096

What do the screens show for `O=c1c2cc(Br)ccc2[nH]c(=S)n1-c1ccccc1`?
WT yeast gro inh: -6; KCC2 mod: 20*; RAM network inh: 2; KCC2 secondary: 0.008; KCC2 bumet counter: 0.027*; KCC2 secondary2: 0.042*; HEK counter1: 0.022*; KCC2 retest ouab: 0.033*; HEK293 Tl flux2: 0.023*

What do the screens show for `CCCCNC(=O)Nc1ccc(C(O)(C(=O)OC)C(F)(F)F)cc1` (stereo unspecified)?
WT yeast gro inh: 1; Yeast lifespan up: -4; RAM network inh: 2; Yeast growth inh: -30

How did O=c1c2ccccc2[nH]c(=S)n1-c1ccc(Br)cc1 do in these assays?
WT yeast gro inh: 8; KCC2 mod: 20*; RAM network inh: 3; KCC2 secondary: 0.0064; KCC2 bumet counter: 0.041*; KCC2 secondary2: 0.042*; HEK counter1: 0.028*; KCC2 retest ouab: 0.044*; HEK293 Tl flux2: 0.027*

Results for COc1ccc(N=Nc2c(O)[nH]c(=S)[nH]c2=O)cc1 ?
WT yeast gro inh: 4; KCC2 mod: -0.012; RAM network inh: 7

How did COc1ccccc1-n1c(O)c(C=Nc2c(C)n(C)n(-c3ccccc3)c2=O)c(=O)[nH]c1=O do in these assays?
WT yeast gro inh: 10; Yeast lifespan up: -4; KCC2 mod: -0.042; RAM network inh: 1; Yeast growth inh: -57

Results for Nc1ccccc1C(=O)OCC(=O)N1CCc2ccccc21 ?
WT yeast gro inh: -16; Yeast lifespan up: -5; RAM network inh: 2; Yeast growth inh: -20; KCC2 secondary: 0.0062; KCC2 bumet counter: inconclusive; KCC2 secondary2: 0.03; HEK counter1: inconclusive; KCC2 retest ouab: 0.013*; HEK293 Tl flux2: 0.011

How did O=c1[nH]c(=S)[nH]c(O)c1N=Nc1ccc(OC(F)F)cc1 do in these assays?
WT yeast gro inh: 13; KCC2 mod: 42*; RAM network inh: 7; KCC2 secondary: inconclusive; KCC2 bumet counter: 0.073*; KCC2 secondary2: 0.035; HEK counter1: 0.011*; KCC2 retest ouab: 0.069*; HEK293 Tl flux2: 0.011

How did O=C(c1ccc(-c2ccccc2)c(F)c1)C1CCCN(CCO)C1 (stereo unspecified) do in these assays?
WT yeast gro inh: 25; RAM network inh: -1

What do the screens show for `O=C1/C(=C/c2ccccc2Cl)N2CCC1CC2`?
KCC2 mod: 0.17

Results for CN1CCN(Cc2nc3ccccc3n2C)CC1 ?
WT yeast gro inh: -20; Yeast lifespan up: -1; KCC2 mod: 6.9*; RAM network inh: 1; Yeast growth inh: -33; KCC2 secondary: 0.0061; KCC2 bumet counter: 0.0047; KCC2 secondary2: inconclusive; HEK counter1: 0.0079; KCC2 retest ouab: inconclusive; HEK293 Tl flux2: 0.011

What do the screens show for `C=CCn1c(O)c(C=NC2CCN(Cc3ccccc3)CC2)c(=O)[nH]c1=O`?
KCC2 mod: 0.0067

Results for CC(NC(C)(C)C)C(=O)c1cccc(Cl)c1 (stereo unspecified) ?
WT yeast gro inh: 2; Yeast lifespan up: 11; KCC2 mod: 7.7*; RAM network inh: 0; Yeast growth inh: -20; KCC2 secondary: 0.0058; KCC2 bumet counter: 0.0043; KCC2 secondary2: 0.029; HEK counter1: 0.0071; KCC2 retest ouab: 0.018; HEK293 Tl flux2: 0.0094

Results for CCCCNC(=O)Nc1ccc(C(O)(C(=O)OCC)C(F)(F)F)cc1 (stereo unspecified) ?
WT yeast gro inh: -8; Yeast lifespan up: -3; KCC2 mod: -4.7*; RAM network inh: 0; Yeast growth inh: 3; KCC2 secondary: 0.0078; KCC2 bumet counter: 0.0069; KCC2 secondary2: 0.032; HEK counter1: inconclusive; KCC2 retest ouab: 0.022; HEK293 Tl flux2: 0.0099

Results for O=C1NC(=O)C(=Cc2coc3ccccc3c2=O)C(=O)N1 ?
WT yeast gro inh: 10; KCC2 mod: -4.1*; RAM network inh: -2; KCC2 secondary: 0.0058; KCC2 bumet counter: 0.0058*; KCC2 secondary2: inconclusive; HEK counter1: 0.0059*; KCC2 retest ouab: 0.014*; HEK293 Tl flux2: 0.0099

How did CCC(=NCCCN(CC)CC)c1c(O)n(-c2ccccc2)c(=O)[nH]c1=O do in these assays?
WT yeast gro inh: -4; Yeast lifespan up: -5; KCC2 mod: 0.003; RAM network inh: 1; Yeast growth inh: -53

Results for COc1cc2c(cc1OC)-c1c(OC)c(OC)cc3c1[C@H](C2)[N+](C)(C)CC3 ?
WT yeast gro inh: -8; Yeast lifespan up: -1; KCC2 mod: 3.1*; RAM network inh: 0; Yeast growth inh: -6; KCC2 secondary: 0.0075; KCC2 bumet counter: inconclusive; KCC2 secondary2: 0.029; HEK counter1: 0.0076; KCC2 retest ouab: 0.018; HEK293 Tl flux2: 0.011

What do the screens show for `COc1ccc(C2CN(C)CC2C(=O)c2ccc(C)cc2)cc1Cl` (stereo unspecified)?
WT yeast gro inh: 12; KCC2 mod: -0.24; RAM network inh: 1

How did COc1cccc(-c2nc(CS(=O)CC(=O)N3CCC4(CC3)OCCO4)c(C)o2)c1 (stereo unspecified) do in these assays?
WT yeast gro inh: -1; Yeast lifespan up: 5; KCC2 mod: -5.5*; RAM network inh: 1; Yeast growth inh: -18; KCC2 secondary: 0.0071; KCC2 bumet counter: 0.0046; KCC2 secondary2: inconclusive; HEK counter1: 0.0066; KCC2 retest ouab: 0.017; HEK293 Tl flux2: 0.0097

Bioassay records: PubChem BioAssay, several laboratories
